D1 allo mod: D1 CRE-luciferase signal change, two-sided – cell-based, HEK293 D1, dopamine EC30, D1 allosteric modulator project, primary screen. 5.9% of 58,000 active. dopamine EC30 potentiation; actives deviate in either direction. B-score at 10 µM. AID 641, 2007. D(1A) dopamine receptor (Homo sapiens), P21728;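 active = luminescence count or its row- and column-corrected plate score outside the 99.7% band of the plate's sample wells, on either side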
Target sequence (P21728 whole entry, looked up): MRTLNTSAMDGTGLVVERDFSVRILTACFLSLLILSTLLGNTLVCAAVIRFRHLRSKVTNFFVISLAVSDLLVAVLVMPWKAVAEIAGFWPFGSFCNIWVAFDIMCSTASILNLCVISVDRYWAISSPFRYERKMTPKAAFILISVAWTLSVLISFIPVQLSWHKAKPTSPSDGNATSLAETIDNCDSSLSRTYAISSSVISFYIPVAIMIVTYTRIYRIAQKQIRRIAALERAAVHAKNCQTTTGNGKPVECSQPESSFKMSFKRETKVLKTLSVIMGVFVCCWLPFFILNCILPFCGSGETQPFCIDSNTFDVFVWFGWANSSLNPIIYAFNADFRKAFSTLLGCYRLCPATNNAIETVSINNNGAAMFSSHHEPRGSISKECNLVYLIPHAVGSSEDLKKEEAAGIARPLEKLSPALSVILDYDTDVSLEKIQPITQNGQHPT
E coli WT exp: growth inhibitors of wild-type E. coli, primary screen, strain BW25113, expanded library, OD600; OD600 absorbance; growth inhibition, % at 100 µM; 0.15% of 98,000 active;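 active = growth inhibition above about 50% at one test dose, limit read from the data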;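 note: growth measured after 20 h incubation at 37 °C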
PostGolgi ctrl: growth inhibition of yeast control strain, primary screen, counter-screen for post-Golgi transport modulator project. efflux-deficient yeast background strain, growth absorbance A615, 16 h. inhibition, % at 10 µM. 5% of 98,000 active
Ecoli tolC: growth inhibitors of E. coli tolC mutant, primary screen, strain BW25113 ΔtolC::kan, 384-well. OD615. growth inhibition, % at 10 µM (by protocol). 2.2% of 65,000 active. AID 573, 2007;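 active = growth inhibition at or above a cutoff equal to the mean over every tested compound plus 3 SD, cut at about 60% in these data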;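 note: growth measured after 20 h incubation at 37 °C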
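Test system – E. coli BW25113 ΔtolC::kan, tolC deletion mutant strain · Detection – OD at 615 nm · Buffer or medium – LB with kanamycin 50 µg/mL · Times – 20 h compound exposure of bacteria at 37 °C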
PostGolgi yeast: phenotypic screen on post-Golgi transport, primary screen; inhibition, % at 10 µM; 0.9% of 98,000 active; post-Golgi transport phenotypic cell assay;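 note: yeast cells grown in 1536-well plates; yeast grown about 18 h at 30C before absorbance read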
hDAT+cocaine: changed hDAT dopamine uptake under cocaine IC80, either direction, primary screen, cocaine antagonist project, cell-based, LLC-PK1 hDAT, [14C]-dopamine uptake, MLSMR; Sodium-dependent dopamine transporter (Homo sapiens), Q01959; LLC-PK1 hDAT cells, [14C]-dopamine uptake with cocaine IC80; actives deviate in either direction; B-score at 10 µM; 1.3% of 110,000 active;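 active = Z score or B-score, a plate-position-corrected score, falls beyond the plate's 99.7% confidence bounds, in either direction; inactive = both scores lie inside the 99.7% bounds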;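 note: scored against the spread of the other compound wells on the same plate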
Starred values were filed as active, the others as inactive; x = no result given. The list is not random: actives were taken first. Their share in the collection is about 9.3%. Cut-off read from the data, not from the text of the source, unless noted: active = inhibition above about 30%; inactive = the rest.

SMILES	D1 allo mod	E coli WT exp	PostGolgi ctrl	Ecoli tolC	PostGolgi yeast	hDAT+cocaine
CN1CCN(c2c3c(c(C#N)c4nc5ccccc5n24)CCCC3)CC1	x	x	x	4.5	x	x
COc1ccc(/C=N/NC(=O)c2ccn[nH]2)cc1COc1ccc(Cl)cc1Cl	x	-2.0	62.5*	x	-0.3	1.33
Cc1nn(CCC(=O)NNC(=S)NCC(C)C)c(C)c1Br	x	1.0	2.2	x	6.7	0.391
COC(=O)c1ccc(C(=O)OC)c(NC(=O)CSc2cccc[n+]2[O-])c1	x	50.0*	1.8	x	8.0	0.0504
Cc1noc(C)c1CSc1nc2sc(C)c(C)c2c(=O)n1-c1ccccc1	-0.373	-14.0	3.7	15.8	-9.9	-0.647
CCCCCn1c(=O)[nH]c2cc(C(=O)NCCCN3CCC(C)CC3)ccc2c1=O	-2.22	11.0	-2.9	17.1	-2.7	-0.126
CCOc1cccc(OCCCCN2CCOCC2)c1	x	1.0	17.8	-17.2	14.2	-0.919
O=C(Nc1nc2ccccc2[nH]1)c1ccc(F)cc1	-6.41*	2.0	5.5	5.9	0.6	-0.698
C=CCN1C(=O)CSC1=Nc1cccc(O)c1	0.72	5.0	-4.0	-1.0	-4.2	-0.589
COc1ccc(NC(=O)c2ccccc2NC(=O)C2CCCO2)cc1 (configuration not stated)	0.168	-3.0	1.4	-11.9	-0.9	-9.04*
CSC(=NC1CCCCC1)NS(=O)(=O)c1ccccc1	1.05	0.0	1.5	8.3	-13.2	-0.795
CC1CC(C)CN(C(=O)CSc2nnc(-c3ccc(Cl)s3)o2)C1 (configuration not stated)	-0.134	-2.0	2.9	70.7*	6.6	0.514
Cc1ccc(S(=O)(=O)N/N=C/c2c(C)nn(-c3ccccc3)c2C)cc1	x	-4.0	9.6	x	0.2	2.52*
O=C1c2[nH]nc(-c3ccccc3O)c2C(c2cccc(Cl)c2)N1Cc1ccco1 (configuration not stated)	x	-3.0	25.7	100.0*	-7.0	-0.775
Cc1cccc(NC(=O)c2cc(NC(=O)C3CCCCC3C(=O)O)ccc2N2CCCCC2)c1 (configuration not stated)	-1.35	-1.0	23.1	76.5*	-0.6	4.04*
CC1CCN(CC(=O)Nc2cccc([N+](=O)[O-])c2)CC1	x	17.0	1.1	x	1.1	-2.77*
O=C(COc1cc(Cl)c(Cl)cc1Cl)Nn1cnnc1	-1.24	6.0	0.0	-1.3	9.8	-0.0902
CCOC(=O)N1CCC(NC(=O)c2ccc3c(c2)sc2nc(-c4cccc(OC)c4)cn23)CC1	-2.61*	-7.0	15.7	-15.1	-0.2	x
CCOc1ccc(CC(=O)C2C(=O)CC(C)(C)CC2=O)cc1OCC	x	0.0	12.3	x	6.7	-0.0124
O=S(=O)(N1CCCCCC1)N1CCN(S(=O)(=O)N2CCCCC2)CC1	x	-3.0	-2.3	x	5.6	-0.771
Cc1oc2c(CN3CCCC3)c(O)ccc2c(=O)c1-c1ccc(Br)cc1	x	1.0	-2.9	76.8*	10.2	0.00787
Cn1nc(-c2ccccc2)c(C(=O)Nc2ccc(C(F)(F)F)cc2)c1Cl	x	-8.0	7.2	x	-6.2	0.433
COc1ccc(C)cc1-n1nnnc1SCc1nc2ccccc2s1	-0.319	-25.0	34.6*	60.1	-2.4	x
COCCN1CCN(C(=O)c2ccc3c(c2)S(=O)(=O)c2ccccc2C3=O)CC1	x	x	x	x	x	-0.164
CCn1c2ccccc2c2nc3cc(OC)c(OC)cc3nc21	-0.0112	-15.0	23.7	1.7	23.5	0.686
SMILES	D1 allo mod	E coli WT exp	PostGolgi ctrl	Ecoli tolC	PostGolgi yeast	hDAT+cocaine
O=C1CCCc2ccccc2N1Cc1c(Cl)cccc1Cl	x	5.0	41.5*	x	8.3	-0.074
CCOC(=O)c1cc(-c2ccncc2)nc2c1c(C)nn2C	1.45	0.0	12.3	6.9	-6.3	0.0541
Cc1cc(C)cc(Oc2nc(-c3ccccc3)cc(C)c2S(C)(=O)=O)c1	x	-8.0	45.1*	x	0.3	-0.469
CC(=O)Nc1ccc(N2CCCCC2)c(C(=O)Nc2cccc(C)c2)c1	x	3.0	31.2*	x	-16.9	1.82
CCOC(=O)C1CCN(C(=O)c2cccnc2)CC1	-0.0136	-4.0	-6.3	-10.9	9.9	0.127
CC(=O)c1cccc(N(CC(=O)NCC2CCCO2)C(=O)CCC(=O)Nc2cc(C)on2)c1 (configuration not stated)	0.152	-4.0	41.0*	-27.1	-8.7	0.522
c1cncc(-c2nc(NCC3COc4ccccc4O3)c3ccccc3n2)c1 (configuration not stated)	x	-4.0	46.9*	x	1.1	x
C=CCNc1sc(C(=O)c2ccc(C)cc2)c(N)c1C#N	x	23.0	21.8	x	-11.6	0.0423
Cc1nc2scc(-c3cccs3)c2c(=O)n1CC(=O)O	x	-6.0	-9.3	x	2.1	-0.000478
Cc1ccc(C(=O)N2CCN(c3ncnc4c3cnn4-c3ccccc3)CC2)cc1	x	x	x	x	x	0.31
CCCCN(CC)S(=O)(=O)c1ccc(C(=O)Nc2nnc(-c3ccccc3Cl)o2)cc1	x	-2.0	5.9	100.0*	-8.5	0.614
CC(C)NC(=O)COC(=O)c1ccc(Cl)c(S(=O)(=O)N2CCCC2)c1	x	6.0	31.9*	x	-3.1	0.1
CCNc1nnc(-c2ccc(C)cc2)o1	-0.273	14.0	26.1	4.3	0.6	0.395
CC1(C)NC(=O)N(CC(=O)O)C1=O	x	1.0	0.9	x	-1.0	0.151
COc1nc(-c2ccccc2)cc(-c2ccc(OC)c(OC)c2)n1	1.07	-22.0	38.0*	33.1	6.9	0.0363
c1ccc(-n2ncc3c(N4CCCCC4)ncnc32)cc1	-6.93*	4.0	6.2	15.7	-13.6	0.104
CCc1ccccc1N1CC(C(=O)O)CC1=O (configuration not stated)	-0.403	-2.0	26.0	-26.3	1.2	-0.852
CC(=O)Nc1ccc(OCC(O)Cn2c3ccccc3c3ccccc32)c(C)c1 (configuration not stated)	x	-3.0	46.1*	x	0.3	-0.635
CCCCCn1c(CN2CCN(c3cc(Cl)ccc3C)CC2)nc2c1c(=O)[nH]c(=O)n2C	1.6	3.0	55.8*	1.8	-1.6	0.371
Cc1cc(C)c(S(=O)(=O)N(C)CC(=O)NC2CCCC2)c(C)c1	x	8.0	2.8	-2.8	0.3	-0.519
O=c1c2ccccc2c2c(O)nc(-c3ccccc3)n2n1Cc1ccccc1	x	-8.0	22.1	x	1.6	0.197
CCCOc1ccccc1Nc1nnc(C)c(=O)[nH]1	-0.129	-4.0	12.1	-4.3	2.0	-0.0438
CCCCC(CC)CNC(=O)c1[nH]c(C)c(C(C)=O)c1C (configuration not stated)	-1.11	5.0	8.3	62.1*	19.5	0.317
Cc1nn(-c2ccccc2)c2sc(-c3n[nH]c(=S)o3)cc12	x	-9.0	26.1	78.2*	-1.2	0.0182

Assay outcomes: PubChem, several laboratories
